According to ChEMBL document CHEMBL2157880, “Synthesis, antimycobacterial and antibacterial activity of ciprofloxacin derivatives containing a N-substituted benzyl moiety” (2012):
In brackets after ≈: the same amount, converted by molar mass.

Tests used:
Type in all cases: functional
Klebsiella pneumoniae [1] = assay: Antibacterial activity against Klebsiella pneumoniae 10-2 after 18 to 24 hrs by NCCLS method
How it was run: (§1)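 Standard NCCLS (M100-S11) MIC testing against Gram-positive and Gram-negative strains. Plates were incubated at 35 °C for 18–24 h. The MIC was read as the lowest concentration giving complete inhibition of visible bacterial growth.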

[2] = system: Staphylococcus epidermidis; assay: Antibacterial activity against methicillin-resistant Staphylococcus epidermidis 10-13 after 18 to 24 hrs by NCCLS method
How it was run: (§2)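 Incubated at 35 °C for 18–24 h under NCCLS (M100-S11) standards. MIC was read as the lowest concentration giving complete inhibition of visible bacterial growth.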

Staphylococcus aureus [3] = assay: Ratio of compound MIC to ciprofloxacin MIC for Staphylococcus aureus ATCC 2592
Escherichia coli [4] = assay: Antibacterial activity against extended spectrum beta-lactamases producing Escherichia coli 10-4 after 18 to 24 hrs by NCCLS method; how it was run: as §1
Klebsiella pneumoniae [5] = assay: Antibacterial activity against extended spectrum beta-lactamases producing Klebsiella pneumoniae 10-1 after 18 to 24 hrs by NCCLS method; how it was run: as §1
[6] = system: Staphylococcus epidermidis; assay: Antibacterial activity against methicillin-resistant Staphylococcus epidermidis 10-10 after 18 to 24 hrs by NCCLS method; how it was run: as §2
Staphylococcus aureus [7] = assay: Antibacterial activity against methicillin-resistant Staphylococcus aureus 10-11 after 18 to 24 hrs by NCCLS method; how it was run: as §2
Streptococcus pneumoniae [8] = assay: Antibacterial activity against Streptococcus pneumoniae 10-6 after 18 to 24 hrs by NCCLS method; how it was run: as §1
Enterococcus faecalis [9] = assay: Ratio of compound MIC to ciprofloxacin MIC for Enterococcus faecalis 10-6
Staphylococcus aureus [10] = assay: Antibacterial activity against methicillin-sensitive Staphylococcus aureus 10-13 after 18 to 24 hrs by NCCLS method; how it was run: as §1
Staphylococcus aureus [11] = assay: Antibacterial activity against methicillin-sensitive Staphylococcus aureus 10-14 after 18 to 24 hrs by NCCLS method; how it was run: as §1
Pseudomonas aeruginosa [12] = assay: Antibacterial activity against Pseudomonas aeruginosa 10-18 after 18 to 24 hrs by NCCLS method; how it was run: as §1
Enterococcus faecalis [13] = assay: Ratio of compound MIC to ciprofloxacin MIC for Enterococcus faecalis 10-5
Staphylococcus aureus [14] = assay: Ratio of compound MIC to ciprofloxacin MIC for methicillin-sensitive Staphylococcus aureus 10-14
Pseudomonas aeruginosa [15] = assay: Antibacterial activity against Pseudomonas aeruginosa 10-9 after 18 to 24 hrs by NCCLS method; how it was run: as §1
Escherichia coli [16] = assay: Antibacterial activity against Escherichia coli 10-1 after 18 to 24 hrs by NCCLS method; how it was run: as §1
[17] = system: Staphylococcus epidermidis; assay: Antibacterial activity against methicillin-sensitive Staphylococcus epidermidis 10-11 after 18 to 24 hrs by NCCLS method; how it was run: as §1
Enterococcus faecalis [18] = assay: Antibacterial activity against Enterococcus faecalis 10-6 after 18 to 24 hrs by NCCLS method; how it was run: as §1
Enterococcus faecium [19] = assay: Ratio of compound MIC to ciprofloxacin MIC for Enterococcus faecium 10-9
Enterococcus faecium [20] = assay: Ratio of compound MIC to ciprofloxacin MIC for Enterococcus faecium 10-6
Klebsiella pneumoniae [21] = assay: Antibacterial activity against Klebsiella pneumoniae 10-4 after 18 to 24 hrs by NCCLS method; how it was run: as §1
Streptococcus pneumoniae [22] = assay: Ratio of compound MIC to ciprofloxacin MIC for Streptococcus pneumoniae 10-6
Staphylococcus aureus [23] = assay: Antibacterial activity against methicillin-resistant Staphylococcus aureus 10-15 after 18 to 24 hrs by NCCLS method; how it was run: as §2
Pseudomonas aeruginosa [24] = assay: Antibacterial activity against Pseudomonas aeruginosa 10-20 after 18 to 24 hrs by NCCLS method; how it was run: as §1
Escherichia coli [25] = assay: Antibacterial activity against Escherichia coli 10-3 after 18 to 24 hrs by NCCLS method; how it was run: as §1
Escherichia coli [26] = assay: Antibacterial activity against extended spectrum beta-lactamases producing Escherichia coli 10-2 after 18 to 24 hrs by NCCLS method; how it was run: as §1
[27] = system: Staphylococcus epidermidis; assay: Antibacterial activity against methicillin-sensitive Staphylococcus epidermidis 10-15 after 18 to 24 hrs by NCCLS method; how it was run: as §2
Pseudomonas aeruginosa [28] = assay: Antibacterial activity against Pseudomonas aeruginosa 10-5 after 18 to 24 hrs by NCCLS method; how it was run: as §1
Staphylococcus aureus [29] = assay: Ratio of compound MIC to ciprofloxacin MIC for methicillin-sensitive Staphylococcus aureus 10-13
Staphylococcus aureus [30] = assay: Ratio of compound MIC to ciprofloxacin MIC for methicillin-sensitive Staphylococcus aureus 10-11
Staphylococcus aureus [31] = assay: Antibacterial activity against methicillin-sensitive Staphylococcus aureus 10-11 after 18 to 24 hrs by NCCLS method; how it was run: as §1
[32] = system: Staphylococcus epidermidis; assay: Ratio of compound MIC to ciprofloxacin MIC for methicillin-sensitive Staphylococcus epidermidis 10-11
Enterococcus faecalis [33] = assay: Antibacterial activity against Enterococcus faecalis 10-7 after 18 to 24 hrs by NCCLS method; how it was run: as §1
Staphylococcus aureus [34] = assay: Antibacterial activity against Staphylococcus aureus ATCC 2592 after 18 to 24 hrs by NCCLS method; how it was run: as §1
Enterococcus faecalis [35] = assay: Antibacterial activity against Enterococcus faecalis 10-5 after 18 to 24 hrs by NCCLS method; how it was run: as §1
[36] = system: Mycobacterium tuberculosis; assay: Antimycobacterial activity against Mycobacterium tuberculosis H37Rv ATCC 27294 by microplate alamar blue assay
How it was run: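 Microplate Alamar Blue fluorescence assay on strain H37Rv ATCC 27294. MIC was the lowest concentration cutting fluorescence by ≥90% against the mean of replicate bacterium-only controls.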

Enterococcus faecalis [37] = assay: Ratio of compound MIC to ciprofloxacin MIC for Enterococcus faecalis 10-7
Escherichia coli [38] = assay: Antibacterial activity against Escherichia coli 10-2 after 18 to 24 hrs by NCCLS method; how it was run: as §1
Pseudomonas aeruginosa [39] = assay: Antibacterial activity against Pseudomonas aeruginosa 10-15 after 18 to 24 hrs by NCCLS method; how it was run: as §1
Klebsiella pneumoniae [40] = assay: Antibacterial activity against extended spectrum beta-lactamases producing Klebsiella pneumoniae 10-3 after 18 to 24 hrs by NCCLS method; how it was run: as §1
Streptococcus pneumoniae [41] = assay: Antibacterial activity against Streptococcus pneumoniae 10-1 after 18 to 24 hrs by NCCLS method; how it was run: as §1
Streptococcus pneumoniae [42] = assay: Ratio of compound MIC to ciprofloxacin MIC for Streptococcus pneumoniae 10-1
Enterococcus faecium [43] = assay: Antibacterial activity against Enterococcus faecium 10-9 after 18 to 24 hrs by NCCLS method; how it was run: as §1
[44] = system: Staphylococcus epidermidis; assay: Ratio of compound MIC to ciprofloxacin MIC for methicillin-sensitive Staphylococcus epidermidis 10-15
Staphylococcus aureus [45] = assay: Antibacterial activity against methicillin-resistant Staphylococcus aureus 10-13 after 18 to 24 hrs by NCCLS method; how it was run: as §2
Klebsiella pneumoniae [46] = assay: Antibacterial activity against Klebsiella pneumoniae 10-3 after 18 to 24 hrs by NCCLS method; how it was run: as §1
Escherichia coli [47] = assay: Antibacterial activity against Escherichia coli ATCC 25922 after 18 to 24 hrs by NCCLS method; how it was run: as §1
Klebsiella pneumoniae [48] = assay: Antibacterial activity against extended spectrum beta-lactamases producing Klebsiella pneumoniae 10-2 after 18 to 24 hrs by NCCLS method; how it was run: as §1
Pseudomonas aeruginosa [49] = assay: Antibacterial activity against Pseudomonas aeruginosa 10-12 after 18 to 24 hrs by NCCLS method; how it was run: as §1
Enterococcus faecium [50] = assay: Antibacterial activity against Enterococcus faecium 10-6 after 18 to 24 hrs by NCCLS method; how it was run: as §1
Escherichia coli [51] = assay: Antibacterial activity against extended spectrum beta-lactamases producing Escherichia coli 10-3 after 18 to 24 hrs by NCCLS method; how it was run: as §1

Structure (SMILES): COc1ccc(CN2CCN(c3cc4c(cc3F)c(=O)c(C(=O)O)cn4C3CC3)CC2)cc1
- MIC (Klebsiella pneumoniae [1]): > 128 µg/mL
- MIC [2]: 8 µg/mL (≈ 17.7 µM)
- Ratio (Staphylococcus aureus [3]): 2
- MIC (Escherichia coli [4]): 8 µg/mL (≈ 17.7 µM)
- MIC (Klebsiella pneumoniae [5]): > 128 µg/mL
- MIC [6]: 8 µg/mL (≈ 17.7 µM)
- MIC (Staphylococcus aureus [7]): 16 µg/mL (≈ 35.4 µM)
- MIC (Streptococcus pneumoniae [8]): 16 µg/mL (≈ 35.4 µM)
- Ratio (Enterococcus faecalis [9]): 2
- MIC (Staphylococcus aureus [10]): 0.25 µg/mL (≈ 0.554 µM)
- MIC (Staphylococcus aureus [11]): 0.25 µg/mL (≈ 0.554 µM)
- MIC (Pseudomonas aeruginosa [12]): 4 µg/mL (≈ 8.86 µM)
- Ratio (Enterococcus faecalis [13]): 2
- Ratio (Staphylococcus aureus [14]): 2
- MIC (Pseudomonas aeruginosa [15]): 4 µg/mL (≈ 8.86 µM)
- MIC (Escherichia coli [16]): > 128 µg/mL
- MIC [17]: 0.5 µg/mL (≈ 1.11 µM)
- MIC (Enterococcus faecalis [18]): 32 µg/mL (≈ 70.9 µM)
- Ratio (Enterococcus faecium [19]): 2
- Ratio (Enterococcus faecium [20]): 2
- MIC (Klebsiella pneumoniae [21]): > 128 µg/mL
- Ratio (Streptococcus pneumoniae [22]): 2
- MIC (Staphylococcus aureus [23]): 4 µg/mL (≈ 8.86 µM)
- MIC (Pseudomonas aeruginosa [24]): 4 µg/mL (≈ 8.86 µM)
- MIC (Escherichia coli [25]): 8 µg/mL (≈ 17.7 µM)
- MIC (Escherichia coli [26]): > 128 µg/mL
- MIC [27]: 8 µg/mL (≈ 17.7 µM)
- MIC (Pseudomonas aeruginosa [28]): 4 µg/mL (≈ 8.86 µM)
- Ratio (Staphylococcus aureus [29]): 2
- Ratio (Staphylococcus aureus [30]): 2
- MIC (Staphylococcus aureus [31]): 0.125 µg/mL (≈ 0.277 µM)
- Ratio [32]: 2
- MIC (Enterococcus faecalis [33]): 8 µg/mL (≈ 17.7 µM)
- MIC (Staphylococcus aureus [34]): 0.06 µg/mL (≈ 0.133 µM)
- MIC (Enterococcus faecalis [35]): 4 µg/mL (≈ 8.86 µM)
- MIC [36]: 1 µg/mL (≈ 2.21 µM)
- Ratio (Enterococcus faecalis [37]): 2
- MIC (Escherichia coli [38]): 8 µg/mL (≈ 17.7 µM)
- MIC (Pseudomonas aeruginosa [39]): 2 µg/mL (≈ 4.43 µM)
- MIC (Klebsiella pneumoniae [40]): > 128 µg/mL
- MIC (Streptococcus pneumoniae [41]): 1 µg/mL (≈ 2.21 µM)
- Ratio (Streptococcus pneumoniae [42]): 2
- MIC (Enterococcus faecium [43]): 16 µg/mL (≈ 35.4 µM)
- Ratio [44]: 2
- MIC (Staphylococcus aureus [45]): 16 µg/mL (≈ 35.4 µM)
- MIC (Klebsiella pneumoniae [46]): 4 µg/mL (≈ 8.86 µM)
- MIC (Escherichia coli [47]): 0.125 µg/mL (≈ 0.277 µM)
- MIC (Klebsiella pneumoniae [48]): > 128 µg/mL
- MIC (Pseudomonas aeruginosa [49]): 2 µg/mL (≈ 4.43 µM)
- MIC (Enterococcus faecium [50]): 1 µg/mL (≈ 2.21 µM)
- MIC (Escherichia coli [51]): > 128 µg/mL

Structure (SMILES): COc1ccc(CN2CCN(c3cc4c(cc3F)c(=O)c(C(=O)O)cn4C3CC3)CC2)c(Cl)c1OC
- MIC (Klebsiella pneumoniae [1]): > 128 µg/mL
- MIC [2]: 32 µg/mL (≈ 62 µM)
- MIC (Escherichia coli [4]): > 128 µg/mL
- MIC (Klebsiella pneumoniae [5]): > 128 µg/mL
- MIC [6]: 32 µg/mL (≈ 62 µM)
- MIC (Staphylococcus aureus [7]): 64 µg/mL (≈ 124 µM)
- MIC (Streptococcus pneumoniae [8]): 64 µg/mL (≈ 124 µM)
- MIC (Staphylococcus aureus [10]): 0.5 µg/mL (≈ 0.969 µM)
- MIC (Staphylococcus aureus [11]): 0.5 µg/mL (≈ 0.969 µM)
- MIC (Pseudomonas aeruginosa [12]): 128 µg/mL (≈ 248 µM)
- MIC (Pseudomonas aeruginosa [15]): 128 µg/mL (≈ 248 µM)
- MIC (Escherichia coli [16]): > 128 µg/mL
- MIC [17]: 1 µg/mL (≈ 1.94 µM)
- MIC (Enterococcus faecalis [18]): 64 µg/mL (≈ 124 µM)
- MIC (Klebsiella pneumoniae [21]): > 128 µg/mL
- MIC (Staphylococcus aureus [23]): 64 µg/mL (≈ 124 µM)
- MIC (Pseudomonas aeruginosa [24]): 64 µg/mL (≈ 124 µM)
- MIC (Escherichia coli [25]): > 128 µg/mL
- MIC (Escherichia coli [26]): > 128 µg/mL
- MIC [27]: 32 µg/mL (≈ 62 µM)
- MIC (Pseudomonas aeruginosa [28]): 64 µg/mL (≈ 124 µM)
- MIC (Staphylococcus aureus [31]): 0.5 µg/mL (≈ 0.969 µM)
- MIC (Enterococcus faecalis [33]): 32 µg/mL (≈ 62 µM)
- MIC (Staphylococcus aureus [34]): 0.06 µg/mL (≈ 0.116 µM)
- MIC (Enterococcus faecalis [35]): 8 µg/mL (≈ 15.5 µM)
- MIC [36]: 2 µg/mL (≈ 3.88 µM)
- MIC (Escherichia coli [38]): 32 µg/mL (≈ 62 µM)
- MIC (Pseudomonas aeruginosa [39]): 64 µg/mL (≈ 124 µM)
- MIC (Klebsiella pneumoniae [40]): > 128 µg/mL
- MIC (Streptococcus pneumoniae [41]): 2 µg/mL (≈ 3.88 µM)
- MIC (Enterococcus faecium [43]): 32 µg/mL (≈ 62 µM)
- MIC (Staphylococcus aureus [45]): 128 µg/mL (≈ 248 µM)
- MIC (Klebsiella pneumoniae [46]): 32 µg/mL (≈ 62 µM)
- MIC (Escherichia coli [47]): 1 µg/mL (≈ 1.94 µM)
- MIC (Klebsiella pneumoniae [48]): > 128 µg/mL
- MIC (Pseudomonas aeruginosa [49]): 64 µg/mL (≈ 124 µM)
- MIC (Enterococcus faecium [50]): 4 µg/mL (≈ 7.75 µM)
- MIC (Escherichia coli [51]): > 128 µg/mL
